Tested on: Fibroblast
Assay: Multiplex assay against human fibroblast
Type: toxicity, cell-based
Summary of the method: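 Live cells carried four stains from seeding: Hoechst33342, BioTracker Green Microtubule Cytoskeleton Dye, MitoTracker Red and Annexin V Alexa Fluor 680. They were imaged on a CQ1 microscope at 37°C and 5% CO2 after compound addition. Using CellPathfinder machine-learning gating, cells were split into Hoechst high-intensity objects or normal cells, normal cells into healthy, pyknosed or fragmented nuclei, and pyknosed cells into mitotic or apoptotic; tubulin, mitochondrial-mass and membrane-permeability phenotypes are per cents of healthy-nucleus cells.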

[1] = 12 h, 1 µM, compound concentration 1 uM, replicate 1
[2] = 12 h, 1 µM, compound concentration 1 uM, replicate 2
[3] = 12 h, 10 µM, compound concentration 10 uM, replicate 1
[4] = 12 h, 10 µM, compound concentration 10 uM, replicate 2
[5] = 24 h, 1 µM, compound concentration 1 uM, replicate 1
[6] = 24 h, 1 µM, compound concentration 1 uM, replicate 2
[7] = 24 h, 10 µM, compound concentration 10 uM, replicate 1
[8] = 24 h, 10 µM, compound concentration 10 uM, replicate 2

`CN1CCN(C(=O)C(C)(C)c2ccc(C(=O)Nc3cn4cc(-c5cc(C(C)(C)C)cc(C(C)(C)C)c5)ccc4n3)cc2)CC1` [T3-CLK-N] was tested, and the “Population Apoptotic (%)” value [1] was 84%, the “Population Fragmented Nuclei (%)” value [1] was 34% and the “Population Healthy Nuclei (%)” value [1] was 52%. The “Population Hoechst High Intensity Objects (%)” value [1] was 19%, the “Population Membrane Permeable-Phenotype (%)” value [1] was 8% and the “Population Mitochondria Different-Phenotype (%)” value [1] was 1%. The “Population Mitotic Cells (%)” value [1] was 16%, the “Population Normal (%)” value [1] was 80% and the “Population Pyknosed Nuclei (%)” value [1] was 13%. For the same molecule, the “Population Tubulin-Different-Phenotype (%)” value [1] was 3%, the “Total Cell Count” value [1] was 237 and the “Population Apoptotic (%)” value [2] was 42%. For the same molecule, the “Population Fragmented Nuclei (%)” value [2] was 44%, the “Population Healthy Nuclei (%)” value [2] was 44% and the “Population Hoechst High Intensity Objects (%)” value [2] was 26%. The “Population Membrane Permeable-Phenotype (%)” value [2] was 14%, the “Population Mitochondria Different-Phenotype (%)” value [2] was 11% and the “Population Mitotic Cells (%)” value [2] was 57%. The “Population Normal (%)” value [2] was 73%, the “Population Pyknosed Nuclei (%)” value [2] was 11% and the “Population Tubulin-Different-Phenotype (%)” value [2] was 22%. For the same molecule, the “Total Cell Count” value [2] was 83, the “Population Apoptotic (%)” value [3] was 78% and the “Population Fragmented Nuclei (%)” value [3] was 39%. The “Population Healthy Nuclei (%)” value [3] was 45%, the “Population Hoechst High Intensity Objects (%)” value [3] was 16% and the “Population Membrane Permeable-Phenotype (%)” value [3] was 23%. The “Population Mitochondria Different-Phenotype (%)” value [3] was 1%, the “Population Mitotic Cells (%)” value [3] was 21% and the “Population Normal (%)” value [3] was 83%. The “Population Pyknosed Nuclei (%)” value [3] was 14%, the “Population Tubulin-Different-Phenotype (%)” value [3] was 21% and the “Total Cell Count” value [3] was 260. The “Population Apoptotic (%)” value [4] was 50%, the “Population Fragmented Nuclei (%)” value [4] was 40% and the “Population Healthy Nuclei (%)” value [4] was 30%. For the same molecule, the “Population Hoechst High Intensity Objects (%)” value [4] was 39%, the “Population Membrane Permeable-Phenotype (%)” value [4] was 30% and the “Population Mitochondria Different-Phenotype (%)” value [4] was 23%. The “Population Mitotic Cells (%)” value [4] was 50%, the “Population Normal (%)” value [4] was 60% and the “Population Pyknosed Nuclei (%)” value [4] was 28%. The “Population Tubulin-Different-Phenotype (%)” value [4] was 23%, the “Total Cell Count” value [4] was 69 and the “Population Apoptotic (%)” value [5] was 73%. For the same molecule, the “Population Fragmented Nuclei (%)” value [5] was 31%, the “Population Healthy Nuclei (%)” value [5] was 51% and the “Population Hoechst High Intensity Objects (%)” value [5] was 16%. The “Population Membrane Permeable-Phenotype (%)” value [5] was 9%, the “Population Mitochondria Different-Phenotype (%)” value [5] was 2% and the “Population Mitotic Cells (%)” value [5] was 26%. The “Population Normal (%)” value [5] was 83%, the “Population Pyknosed Nuclei (%)” value [5] was 16% and the “Population Tubulin-Different-Phenotype (%)” value [5] was 6%. The “Total Cell Count” value [5] was 243, the “Population Apoptotic (%)” value [6] was 40% and the “Population Fragmented Nuclei (%)” value [6] was 42%. For the same molecule, the “Population Healthy Nuclei (%)” value [6] was 48%, the “Population Hoechst High Intensity Objects (%)” value [6] was 28% and the “Population Membrane Permeable-Phenotype (%)” value [6] was 11%. For the same molecule, the “Population Mitochondria Different-Phenotype (%)” value [6] was 11%, the “Population Mitotic Cells (%)” value [6] was 60% and the “Population Normal (%)” value [6] was 71%. For the same molecule, the “Population Pyknosed Nuclei (%)” value [6] was 8%, the “Population Tubulin-Different-Phenotype (%)” value [6] was 11% and the “Total Cell Count” value [6] was 78. For the same molecule, the “Population Apoptotic (%)” value [7] was 82%, the “Population Fragmented Nuclei (%)” value [7] was 32% and the “Population Healthy Nuclei (%)” value [7] was 54%. The “Population Hoechst High Intensity Objects (%)” value [7] was 10%, the “Population Membrane Permeable-Phenotype (%)” value [7] was 22% and the “Population Mitochondria Different-Phenotype (%)” value [7] was 5%. The “Population Mitotic Cells (%)” value [7] was 17%, the “Population Normal (%)” value [7] was 89% and the “Population Tubulin-Different-Phenotype (%)” value [7] was 30%. For the same molecule, the “Total Cell Count” value [7] was 245, the “Population Apoptotic (%)” value [8] was 33% and the “Population Fragmented Nuclei (%)” value [8] was 55%. For the same molecule, the “Population Healthy Nuclei (%)” value [8] was 30%, the “Population Hoechst High Intensity Objects (%)” value [8] was 38% and the “Population Membrane Permeable-Phenotype (%)” value [8] was 38%. For the same molecule, the “Population Mitochondria Different-Phenotype (%)” value [8] was 15%, the “Population Mitotic Cells (%)” value [8] was 66% and the “Population Normal (%)” value [8] was 61%. For the same molecule, the “Population Pyknosed Nuclei (%)” value [8] was 13%, the “Population Tubulin-Different-Phenotype (%)” value [8] was 23% and the “Total Cell Count” value [8] was 70.
In the case of `COc1ccc(-c2ccc3c(N4CCOCC4)nc(N4C[C@@H](C)O[C@@H](C)C4)nc3n2)cc1CO` [Ku-0063794], the “Population Apoptotic (%)” value [1] is reported as 72%, the “Population Fragmented Nuclei (%)” value [1] is reported as 30% and the “Population Healthy Nuclei (%)” value [1] is reported as 52%. For the same molecule, the “Population Hoechst High Intensity Objects (%)” value [1] was 16%, the “Population Membrane Permeable-Phenotype (%)” value [1] was 5% and the “Population Mitochondria Different-Phenotype (%)” value [1] was 1%. The “Population Mitotic Cells (%)” value [1] was 27%, the “Population Normal (%)” value [1] was 83% and the “Population Pyknosed Nuclei (%)” value [1] was 16%. For the same molecule, the “Population Tubulin-Different-Phenotype (%)” value [1] was 3%, the “Total Cell Count” value [1] was 281 and the “Population Apoptotic (%)” value [2] was 33%. The “Population Fragmented Nuclei (%)” value [2] was 61%, the “Population Healthy Nuclei (%)” value [2] was 30% and the “Population Hoechst High Intensity Objects (%)” value [2] was 35%. The “Population Membrane Permeable-Phenotype (%)” value [2] was 17%, the “Population Mitochondria Different-Phenotype (%)” value [2] was 13% and the “Population Mitotic Cells (%)” value [2] was 66%. For the same molecule, the “Population Normal (%)” value [2] was 64%, the “Population Pyknosed Nuclei (%)” value [2] was 8% and the “Population Tubulin-Different-Phenotype (%)” value [2] was 17%. The “Total Cell Count” value [2] was 116, the “Population Apoptotic (%)” value [3] was 77% and the “Population Fragmented Nuclei (%)” value [3] was 72%. The “Population Healthy Nuclei (%)” value [3] was 20%, the “Population Hoechst High Intensity Objects (%)” value [3] was 63% and the “Population Membrane Permeable-Phenotype (%)” value [3] was 14%. For the same molecule, the “Population Mitochondria Different-Phenotype (%)” value [3] was 3%, the “Population Mitotic Cells (%)” value [3] was 22% and the “Population Normal (%)” value [3] was 36%. The “Population Pyknosed Nuclei (%)” value [3] was 6%, the “Population Tubulin-Different-Phenotype (%)” value [3] was 7% and the “Total Cell Count” value [3] was 736. For the same molecule, the “Population Apoptotic (%)” value [4] was 0%, the “Population Fragmented Nuclei (%)” value [4] was 82% and the “Population Healthy Nuclei (%)” value [4] was 17%. The “Population Hoechst High Intensity Objects (%)” value [4] was 66%, the “Population Membrane Permeable-Phenotype (%)” value [4] was 42% and the “Population Mitochondria Different-Phenotype (%)” value [4] was 42%. The “Population Mitotic Cells (%)” value [4] was 0%, the “Population Normal (%)” value [4] was 33% and the “Population Pyknosed Nuclei (%)” value [4] was 0%. The “Population Tubulin-Different-Phenotype (%)” value [4] was 28%, the “Total Cell Count” value [4] was 244 and the “Population Apoptotic (%)” value [5] was 67%. The “Population Fragmented Nuclei (%)” value [5] was 33%, the “Population Healthy Nuclei (%)” value [5] was 54% and the “Population Hoechst High Intensity Objects (%)” value [5] was 18%. The “Population Membrane Permeable-Phenotype (%)” value [5] was 7%, the “Population Mitochondria Different-Phenotype (%)” value [5] was 2% and the “Population Mitotic Cells (%)” value [5] was 32%. The “Population Normal (%)” value [5] was 81%, the “Population Pyknosed Nuclei (%)” value [5] was 11% and the “Population Tubulin-Different-Phenotype (%)” value [5] was 3%. The “Total Cell Count” value [5] was 290, the “Population Apoptotic (%)” value [6] was 80% and the “Population Fragmented Nuclei (%)” value [6] was 65%. The “Population Healthy Nuclei (%)” value [6] was 28%, the “Population Hoechst High Intensity Objects (%)” value [6] was 25% and the “Population Membrane Permeable-Phenotype (%)” value [6] was 9%. The “Population Mitochondria Different-Phenotype (%)” value [6] was 13%, the “Population Mitotic Cells (%)” value [6] was 20% and the “Population Normal (%)” value [6] was 74%. For the same molecule, the “Population Pyknosed Nuclei (%)” value [6] was 6%, the “Population Tubulin-Different-Phenotype (%)” value [6] was 13% and the “Total Cell Count” value [6] was 105. The “Population Apoptotic (%)” value [7] was 59%, the “Population Fragmented Nuclei (%)” value [7] was 72% and the “Population Healthy Nuclei (%)” value [7] was 21%. For the same molecule, the “Population Hoechst High Intensity Objects (%)” value [7] was 58%, the “Population Membrane Permeable-Phenotype (%)” value [7] was 10% and the “Population Mitochondria Different-Phenotype (%)” value [7] was 0%. The “Population Mitotic Cells (%)” value [7] was 40%, the “Population Normal (%)” value [7] was 41% and the “Population Pyknosed Nuclei (%)” value [7] was 6%. The “Population Tubulin-Different-Phenotype (%)” value [7] was 7%, the “Total Cell Count” value [7] was 790 and the “Population Apoptotic (%)” value [8] was 100%. For the same molecule, the “Population Fragmented Nuclei (%)” value [8] was 78%, the “Population Healthy Nuclei (%)” value [8] was 20% and the “Population Hoechst High Intensity Objects (%)” value [8] was 70%. The “Population Membrane Permeable-Phenotype (%)” value [8] was 28%, the “Population Mitochondria Different-Phenotype (%)” value [8] was 21% and the “Population Mitotic Cells (%)” value [8] was 0%. For the same molecule, the “Population Normal (%)” value [8] was 29%, the “Population Pyknosed Nuclei (%)” value [8] was 1% and the “Population Tubulin-Different-Phenotype (%)” value [8] was 21%. For the same molecule, the “Total Cell Count” value [8] was 241.

Reference: ChEMBL document CHEMBL4689842, “EUbOPEN Chemogenomics Library wave 1” (2021)
